One may read the Ki as a measure of affinity in units of concentration, obtained from inhibition or displacement.

The values below come from ChEMBL document CHEMBL3352008, “Dualsteric muscarinic antagonists--orthosteric binding pose controls allosteric subtype selectivity” (J Med Chem, 2014).

Numbering of substitutions follows the chain as printed. The source made the active and inactive calls. No cut-off for these calls is given here.

Common to all, as to type: cell-based
For assay [1], the target named is T1, Muscarinic acetylcholine receptor M2 (Homo sapiens, UniProt P08172).
T1 sequence (P08172 whole entry): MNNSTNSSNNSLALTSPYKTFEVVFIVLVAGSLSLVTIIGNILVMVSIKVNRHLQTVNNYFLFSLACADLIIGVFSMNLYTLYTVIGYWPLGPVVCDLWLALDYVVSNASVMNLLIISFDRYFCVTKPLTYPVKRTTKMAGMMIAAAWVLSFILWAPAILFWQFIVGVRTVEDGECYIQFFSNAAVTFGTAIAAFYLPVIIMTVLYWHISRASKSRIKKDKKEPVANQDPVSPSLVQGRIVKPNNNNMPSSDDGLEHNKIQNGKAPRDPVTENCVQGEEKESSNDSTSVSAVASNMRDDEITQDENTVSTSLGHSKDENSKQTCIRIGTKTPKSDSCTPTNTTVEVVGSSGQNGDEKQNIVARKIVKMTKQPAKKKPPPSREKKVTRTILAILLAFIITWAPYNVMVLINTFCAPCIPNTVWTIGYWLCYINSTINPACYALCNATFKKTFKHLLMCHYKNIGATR
Description: (§1) Displacement of [3H]-NMS from wild-type human muscarinic M2 receptor expressed in Flp-In-CHO cells by liquid scintillation counting. The procedure, abridged:
(§2)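 Separated by rapid filtration, counted by liquid scintillation. Means ± SEM of 3−4 independent experiments in triplicate; unpaired two-tailed t test versus wild type.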
(In general: In a radioligand displacement assay an active substance lowers the binding of a labelled ligand.)

In assay [2] the target is Muscarinic acetylcholine receptor M2 (Homo sapiens, UniProt P08172, Y104A). Description: (§3) Displacement of [3H]-NMS from human muscarinic M2 Y104A mutant expressed in Flp-In-CHO cells by liquid scintillation counting. The procedure, abridged: (§4)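 Bound separated either by rapid filtration or, in some cases, by centrifugation at 21000g, 15 °C, 20 min. Pellet washed once, resuspended, counted by liquid scintillation. Triplicate determinations.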
Muscarinic acetylcholine receptor M2 (Homo sapiens, UniProt P08172, Y104A), sequence (P08172 whole entry Y104A): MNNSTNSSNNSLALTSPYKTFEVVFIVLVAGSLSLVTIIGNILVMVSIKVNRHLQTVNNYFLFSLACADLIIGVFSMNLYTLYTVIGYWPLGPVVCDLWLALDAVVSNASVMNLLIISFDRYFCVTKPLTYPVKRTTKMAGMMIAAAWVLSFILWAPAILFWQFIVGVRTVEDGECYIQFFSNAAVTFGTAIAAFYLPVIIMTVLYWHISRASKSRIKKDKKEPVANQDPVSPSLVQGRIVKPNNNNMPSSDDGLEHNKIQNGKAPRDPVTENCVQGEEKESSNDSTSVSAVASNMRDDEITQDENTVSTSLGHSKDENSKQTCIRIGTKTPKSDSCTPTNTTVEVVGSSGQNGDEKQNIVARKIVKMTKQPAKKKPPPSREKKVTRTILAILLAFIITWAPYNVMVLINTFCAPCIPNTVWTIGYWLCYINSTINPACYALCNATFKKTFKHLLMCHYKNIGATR

For assay [3], the target named is Muscarinic acetylcholine receptor M2 (Homo sapiens, UniProt P08172, Y177Q). Description: (§5) Displacement of [3H]-NMS from human muscarinic M2 Y177Q mutant expressed in Flp-In-CHO cells by liquid scintillation counting. In outline: as §2
Muscarinic acetylcholine receptor M2 (Homo sapiens, UniProt P08172, Y177Q), sequence (P08172 whole entry Y177Q): as the sequence (P08172 whole entry Y104A) above, with A104Y, Y177Q counted along it
The target of assay [4] is Muscarinic acetylcholine receptor M2 (Homo sapiens, UniProt P08172, T423H/Y177Q). The experiment in a line: (§6) Displacement of [3H]-NMS from human muscarinic M2 Y177Q/T423H mutant expressed in Flp-In-CHO cells by liquid scintillation counting. The procedure, abridged: as §2
Muscarinic acetylcholine receptor M2 (Homo sapiens, UniProt P08172, T423H/Y177Q), sequence (P08172 whole entry Y177Q/T423H): as the sequence (P08172 whole entry Y104A) above, with A104Y, Y177Q, T423H counted along it
The target in assay [5] is Muscarinic acetylcholine receptor M2 (Homo sapiens, UniProt P08172, W422A). The experiment in a line: Displacement of [3H]-NMS from human muscarinic M2 W422A mutant expressed in Flp-In-CHO cells by liquid scintillation counting. The procedure, abridged: as §2
Muscarinic acetylcholine receptor M2 (Homo sapiens, UniProt P08172, W422A), sequence (P08172 whole entry W422A): as the sequence (P08172 whole entry Y104A) above, with A104Y, W422A counted along it
In assay [6] the target is T2, Muscarinic acetylcholine receptor M5 (Homo sapiens, UniProt P08912).
T2 sequence (P08912 whole entry): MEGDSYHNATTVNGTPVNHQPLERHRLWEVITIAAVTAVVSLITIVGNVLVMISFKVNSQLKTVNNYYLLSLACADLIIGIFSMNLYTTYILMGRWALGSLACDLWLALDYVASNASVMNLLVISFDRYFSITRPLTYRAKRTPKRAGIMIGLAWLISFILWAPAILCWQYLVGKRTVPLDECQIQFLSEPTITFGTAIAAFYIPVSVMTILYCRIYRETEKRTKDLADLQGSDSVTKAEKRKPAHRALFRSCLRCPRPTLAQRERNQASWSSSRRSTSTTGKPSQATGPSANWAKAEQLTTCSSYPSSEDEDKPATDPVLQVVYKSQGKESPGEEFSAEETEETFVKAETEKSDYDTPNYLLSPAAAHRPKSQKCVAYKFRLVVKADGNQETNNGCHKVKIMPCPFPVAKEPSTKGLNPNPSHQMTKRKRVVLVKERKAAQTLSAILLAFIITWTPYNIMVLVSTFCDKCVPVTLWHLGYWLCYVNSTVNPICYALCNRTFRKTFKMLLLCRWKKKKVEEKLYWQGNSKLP
The experiment in a line: (§7) Displacement of [3H]-NMS from wild-type human muscarinic M5 receptor expressed in CHO-K1 cells by liquid scintillation counting. In outline: as §2

In assay [7] the target is T3, Muscarinic acetylcholine receptor M2 (Homo sapiens) (UniProt P08172).
T3 sequence (whole entry): T1 sequence (P08172 whole entry)
The assay is described as §1. The procedure, abridged: as §2

In assay [8] the test system is T4, Muscarinic acetylcholine receptor M2 (Homo sapiens), P08172 [Y104A].
T4 sequence (whole entry): T1 sequence (P08172 whole entry) with Y104A
The assay is described as §3. The procedure, abridged:
as §4

The test system of assay [9] is T5, Muscarinic acetylcholine receptor M2 (Homo sapiens), P08172 [Y177Q,T423H].
T5 sequence (whole entry): T1 sequence (P08172 whole entry) with Y177Q, T423H
Described as §6. In outline:
as §2

The target of assay [10] is T6, Muscarinic acetylcholine receptor M5 (Homo sapiens) (UniProt P08912).
T6 sequence (whole entry): T2 sequence (P08912 whole entry)
The description is as §7. The procedure, abridged:
as §2

Assay [11] concerns the target T3, Muscarinic acetylcholine receptor M2 (Homo sapiens). The experiment in a line: Antagonist activity at wild-type human muscarinic M2 receptor expressed in Flp-In-CHO cells assessed as inhibition of acetylcholine-induced effect at 0.01 to 100 uM by time-course assay. The procedure, abridged: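 Label-free dynamic mass redistribution (Epic reader) in Flp-In-CHO cells stably expressing hM2, seeded at 12500 cells/well and grown 20 h at 37 °C to confluence. Cells washed and rested 2 h at 28 °C in HBSS with 20 mM HEPES, pH 7.0. DMR signal induced by a maximally effective acetylcholine concentration, antagonist then added and response followed over time. Representative experiment, n = 4, repeated at least twice on separate days.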

Assay [12] concerns T7, Muscarinic acetylcholine receptor M2 (Homo sapiens), P08172 [Y177Q].
T7 sequence (whole entry): T1 sequence (P08172 whole entry) with Y177Q
The assay is described as §5. In outline:
as §2

Assay [13] has as its target T3, Muscarinic acetylcholine receptor M2 (Homo sapiens). The experiment in a line: Antagonist activity at wild-type human muscarinic M2 receptor expressed in Flp-In-CHO cells assessed as inhibition of acetylcholine-induced effect at 0.1 to 100 uM by time-course assay. In outline: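 DMR (label-free optical) in Flp-In-CHO cells stably expressing hM2, seeded 12500 cells/well, grown 20 h at 37 °C. Washed, rested 2 h at 28 °C in HBSS + 20 mM HEPES pH 7.0. Acetylcholine at maximally effective concentration, then antagonist; responses monitored 1 h. Representative experiment, n = 4, repeated at least twice on separate days.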

For assay [14] the target is unchanged. Description: Antagonist activity at wild-type human muscarinic M2 receptor expressed in Flp-In-CHO cells assessed as inhibition of acetylcholine-induced effect at 100 uM in absence of atropine by time-course assay.

In the case of `C[N+](C)(C)CCCCCC[N+]1(C)[C@@H]2CC[C@@H]1CC(OC(=O)C(CO)c1ccccc1)C2` (relative stereo), the Ki was 16.2 nM in assay [1]; 151 nM in assay [2]; 18.6 nM in assay [3]; 18.2 nM in assay [4]; 55 nM in assay [5]; 87.1 nM in assay [6].

On to `C[N+]1(C)[C@@H]2CC[C@@H]1CC(OC(=O)C(CO)c1ccccc1)C2` (stereo not given in full), for which the inhibitory constant (Ki) in assay [1] is 1.82 nM; in [2], 11 nM.

In the case of `C[N+](C)(CCCCCC[N+](C)(C)CCCN1C(=O)c2ccccc2C1=O)CCCN1C(=O)c2ccccc2C1=O`, the pKA in [7] turned out to be 6.55; in [8], 6.59; in assay [9] it was 5.47; in assay [10], 4.37.

Take `C[N+](C)(C)CCCCCC[N+](C)(C)CC#CCOC1=NOCC1`: the Ki in assay [2] is 1290 nM; in assay [3] it was 91.2 nM; in [4], 64.6 nM; in [5], 275 nM; in assay [6], 3980 nM.

For the compound `C[N+](C)(C)CCCCCC[N+]1(C)[C@@H]2C[C@H](OC(=O)[C@H](CO)c3ccccc3)C[C@H]1[C@@H]1O[C@@H]12` (stereo not given in full), the Ki is 47.9 nM in assay [1], 309 nM in assay [2], 40.7 nM in assay [5] and 20.9 nM in assay [6].

As for `CN(C)CC#CCOC1=NOCC1`, the affinity in [1], expressed as Ki, was 100 nM. In other words, the sub-micromolar range.

In the case of `CN1[C@@H]2CC[C@H]1CC(OC(=O)[C@H](CO)c1ccccc1)C2` (stereo not given in full), the inhibition entry in assay [11] was “Active”.

As to `CC(C)(CN1C(=O)c2cccc3cccc(c23)C1=O)C[N+](C)(C)CCCCCC[N+](C)(C)CC#CCOC1=NOCC1`, the Ki in assay [1] is 11.5 nM; in assay [2] it was 14.5 nM; in [4], 26.9 nM; in assay [5] it was 19.5 nM.

On to `C[N+](C)(CC#CCOC1=NOCC1)CCCCCC[N+](C)(C)CCCN1C(=O)c2ccccc2C1=O`, for which the Ki in assay [1] was 91.2 nM; in assay [2] it was 204 nM; in assay [3], 275 nM; in assay [4], 200 nM; in assay [5] it was 75.9 nM; in assay [6] it was 30200 nM.

With `CC(C)(CN1C(=O)c2cccc3cccc(c23)C1=O)C[N+](C)(C)CCCCCC[N+](C)(C)CCCN1C(=O)c2ccccc2C1=O`, the pKA in [7] worked out at 7.7; in assay [8] it was 7.64; in assay [12] it was 6.23; in assay [9], 5.82; in assay [10], 5.05. In assay [11], the inhibition result is “Active”.

Turning to `C[N+](C)(C)CC#CCOC1=NOCC1`, the Ki was 2.51 nM in assay [1]; 257 nM in assay [2]; 8.71 nM in assay [3]; 2.19 nM in assay [4]; 10 nM in assay [5]; 120 nM in assay [6].

On to `CC(C)(CN1C(=O)c2cccc3cccc(c23)C1=O)C[N+](C)(C)CCCCCC[N+]1(C)[C@@H]2CC[C@@H]1CC(OC(=O)C(CO)c1ccccc1)C2` (relative stereo), for which the Ki in [1] was 2.82 nM; in [2] it was 61.7 nM; in [3], 8.51 nM; in assay [4], 2.82 nM; in assay [5], 21.4 nM; in assay [6], 19.5 nM. The inhibition result in assay [13] is “Active”. In addition, the inhibition result in assay [14] was “inactive”.

Take `C[N+](C)(CCCCCC[N+]1(C)[C@@H]2C[C@H](OC(=O)[C@H](CO)c3ccccc3)C[C@H]1[C@@H]1O[C@@H]12)CCCN1C(=O)c2ccccc2C1=O` (stereo not given in full): the Ki was 8.13 nM in assay [1]; 50.1 nM in assay [2]; 7.08 nM in assay [3]; 7.08 nM in assay [4]; 6.92 nM in [5]; 17 nM in assay [6].

Turning to `CC(C)(CN1C(=O)c2cccc3cccc(c23)C1=O)C[N+](C)(C)CCCCCC[N+]1(C)[C@@H]2C[C@H](OC(=O)[C@H](CO)c3ccccc3)C[C@H]1[C@@H]1O[C@@H]12` (stereo not given in full), the Ki was 6.17 nM in assay [1]; 132 nM in [2]; 8.91 nM in assay [3]; 3.31 nM in assay [4]; 6.46 nM in assay [5]; 5.5 nM in assay [6].
